Measurements published in ChEMBL document CHEMBL5331127, “Discovery of ARD-2051 as a Potent and Orally Efficacious Proteolysis Targeting Chimera (PROTAC) Degrader of Androgen Receptor for the Treatment of Advanced Prostate Cancer” (J Med Chem, 2023).
Active and inactive are the calls of the source. The rule behind the calls is not given here.

Experiments:
[1] = Drug concentration in ICR mouse plasma at 10 mg/kg, po measured after 6 hrs; assay type: ADME, organism-based
Outline: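 Mice given a single 10 mg/kg dose by oral gavage, 3 mice per time point. Plasma drug levels measured at 1, 3, 6 and 24 h; mean ± SD reported.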

VCaP [2] = test: Induction of androgen receptor degradation in human VCaP cells at 100 nM pretreated with thalidomide for 2 hrs followed by compound addition and 3 hrs by Western blot analysis; assay type: functional, cell-based; settings: time 5.0 hrs
Outline: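 LNCaP or VCaP cells pretreated 2 h with DMSO, ARi-12 (10 μM), thalidomide (10 μM), MG-132 (3 μM) or MLN4924 (0.5 μM), then given degrader at 100 nM for 3 h. AR measured by Western blot with GAPDH as loading control.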

[3] = Downregulation of KLK3 gene expression in human LNCaP cells at 10 nM incubated for 24 hrs by qRT-PCR analysis; assay type: functional
Outline: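 LNCaP cells (RPMI 1640) or VCaP cells (DMEM Glutamax), both with 10% FBS, treated for 24 h. KLK3 mRNA measured by qRT-PCR and calculated by the comparative CT method against GAPDH and vehicle.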

[4] = Metabolic stability in dog hepatocytes assessed as half life at 1 uM measured upto 120 mins in presence of NADPH by LC-MS/MS analysis; assay type: ADME, cell-based, Canis lupus familiaris, Hepatocyte; settings: 2 h
[5] = Metabolic stability in mouse plasma assessed as half life at 1 uM measured upto 120 mins by LC-MS/MS analysis; assay type: ADME, cell-free; settings: 2 h
Outline: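 Compound at 1 μM final in pre-warmed plasma of each species, 37 °C for up to 2 h. ACN/IS quench at 0, 5, 15, 30, 60 and 120 min; LC/MS. Procaine as reference (benfluorex for rat). t1/2 = 0.693/slope of ln(fraction remaining) versus time.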

[6] = Plasma protein binding in monkey at 1 uM after 5 hrs by equilibrium dialysis based LC-MS/MS analysis; assay type: ADME, cell-free, Macaca mulatta; settings: rhesus monkey
Outline: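 Equilibrium dialysis of pooled plasma of each species spiked at 1 μM against 0.1 M sodium phosphate, pH 7.4. 5 h at 37 °C with shaking at 60 rpm. Both sides matrix-matched, ACN/IS quench, LC/MS. % bound = 100 − (buffer/plasma peak-area ratio × 100); recovery also calculated. Warfarin as reference.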

Cytochrome P450 2C8 = biological target: T1, Cytochrome P450 2C8 (Homo sapiens, UniProt P10632); test: Inhibition of CYP2C8 in human liver microsomes preincubated for 5 mins followed by NADPH addition and measured after 20 mins by LC/MS analysis; assay type: ADME, Microsome
T1 sequence (P10632 whole entry): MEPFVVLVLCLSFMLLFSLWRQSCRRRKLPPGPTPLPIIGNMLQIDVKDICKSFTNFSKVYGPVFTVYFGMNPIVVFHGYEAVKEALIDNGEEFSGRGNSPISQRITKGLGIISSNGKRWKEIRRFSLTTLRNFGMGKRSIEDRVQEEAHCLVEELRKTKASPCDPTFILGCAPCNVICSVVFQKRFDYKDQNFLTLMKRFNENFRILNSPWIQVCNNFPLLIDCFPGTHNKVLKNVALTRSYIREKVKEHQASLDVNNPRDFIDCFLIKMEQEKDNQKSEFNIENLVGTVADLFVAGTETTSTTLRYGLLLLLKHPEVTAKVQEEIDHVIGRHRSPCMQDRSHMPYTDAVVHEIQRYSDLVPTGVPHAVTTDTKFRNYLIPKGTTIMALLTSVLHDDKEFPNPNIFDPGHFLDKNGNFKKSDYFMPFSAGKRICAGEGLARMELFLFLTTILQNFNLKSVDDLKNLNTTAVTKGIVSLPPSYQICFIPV

[7] = Clearance in Sprague-Dawley rat at 1 mg/kg, iv measured upto 24 hrs by LC-MS/MS analysis; assay type: ADME, organism-based; settings: in vivo
Outline: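 Male Sprague Dawley rats received a single intravenous dose of 1 mg/kg, formulated in 10% PEG400 + 90% PBS adjusted to pH 8.0 with 0.5 N NaOH.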

[8] = Oral bioavailability in Beagle dog at 3 mg/kg measured up to 24 hrs by LC-MS/MS analysis; assay type: ADME, organism-based, Canis lupus familiaris; settings: in vivo
Outline: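 Male Beagle dogs. IV 1 mg/kg in 10% PEG400 + 90% PBS (pH 8.0); PO 3 mg/kg in 90% PEG400 + 10% Cremophor. Plasma PK to 24 h; F from IV and PO exposure.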

VCaP [9] = test: Antitumor activity against human VCaP cells xenografted in CB17 SCID mouse assessed as tumor growth inhibition at 3.75 mg/kg, po administered for 21 days; assay type: functional; settings: 504 h, time 21 day, read-out: TGI
Outline: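 SCID mice bearing VCaP xenografts dosed by oral gavage once daily for 21 days at 3.75, 7.5, 12.5 or 25 mg/kg. Tumour growth inhibition calculated against vehicle-treated mice at the end of treatment; body weight monitored.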

VCaP [10] = test: Antitumor activity against human VCaP cells xenografted in CB17 SCID mouse assessed as tumor growth inhibition at 15 mg/kg, po administered for 21 days; assay type: functional; settings: 504 h, time 21 day, read-out: TGI
VCaP [11] = test: Antitumor activity against human VCaP cells xenografted in CB17 SCID mouse assessed as tumor growth inhibition at 30 mg/kg, po administered for 21 days; assay type: functional; settings: 504 h, time 21 day, read-out: TGI

C[C@H]1CC2(CCN(c3ccc(C(=O)N4CCN(C5CN(c6ccc7c(c6)C(=O)N(C6CCC(=O)NC6=O)C7=O)C5)CC4)cc3)CC2)CN1c1ccc(C#N)c(Cl)c1 (some centres not stated)
concentration at 6 h [1]: 369 ng/mL
Activity (VCaP [2]): inactive
Activity [3]: 79%
t1/2 [4]: > 2 h
t1/2 [5]: > 2 h
PPB [6]: 99.2%
IC50 (Cytochrome P450 2C8): > 10 µM
clearance [7]: 10.2 mL/min/kg
F [8]: 46%
inhibition in vivo at 3.75 mg/kg (VCaP [9]): 44%
inhibition in vivo at 15 mg/kg (VCaP [10]): 61%
inhibition in vivo at 30 mg/kg (VCaP [11]): 80%
